Among the data in ChEMBL document CHEMBL1123202, “Imidazo[4,5-c]pyridines (3-deazapurines) and their nucleosides as immunosuppressive and antiinflammatory agents” (1986) are inhibition and ED50 values, retold here.

SMILES strings stand for the structures. Active and inactive are the calls of the source. The rule behind the calls is not given here. Some results are limits rather than exact numbers.

Test [1] has as its system EL4. Kind of test: Inhibition of lymphocyte-mediated cytolysis at a concentration of 100 uM in [51Cr]- labelled EL4 leukemia cells. In kind it is functional. To be noted: Mus musculus.
Test [2] is filed under the species Mus musculus. As to the kind of experiment: Compound was tested for inhibition of mouse connective tissue cell (L) growth at a concentration of 100 uM. The format is functional. Particulars: Mus musculus. The essentials:
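D-98 (human sternal marrow) and L (mouse connective tissue) cells were cultured with compound at 100 µM, and growth inhibition was reported as %. Procedure per earlier publication.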

Test [3] relates to D98 (Homo sapiens). Kind of test: Compound was tested for inhibition of human sternal marrow cell (D98) growth at a concentration of 100 uM.
Test [4] concerns Rattus norvegicus. As to the kind of experiment: Dose required to produce an acute inflammatory response of the algal poly saccharide carrageenan into the pleural cavity of rat; IA is Inactive at 6 mg/kg. In kind it is functional, organism-based. More on the design: dose 6 mg/kg.
In test [5] the test system is EL4. As to the kind of experiment: Compound was tested for inhibition of lymphocyte-mediated cytolysis at a concentration of 50 uM in [51Cr]- labeled EL4 leukemia cells. In kind it is functional. To be noted: Mus musculus.
The subject of test [6] is EL4. Kind of test: Compound was tested for inhibition of lymphocyte-mediated cytolysis at a concentration of 26 uM in [51Cr]- labeled EL4 leukemia cells. The format is functional. Particulars: Mus musculus.
The species entered for test [7] is Rattus norvegicus. As to the kind of experiment: Dose required to produce an acute inflammatory response of the algal poly saccharide carrageenan into the pleural cavity of rat. The format is functional.

As to `CNc1[nH]ccc2ncnc1-2`, the inhibition at 100 µM was < 5% in test [1] and 6% in test [2]. The same compound showed an inhibition in test [3] of 18%. The ED50 entry in test [4] was “inactive”.

On to `CCNc1nccc2c1ncn2C1O[C@H](CO)[C@@H](O)[C@H]1O` (some centres undefined), for which the values for the inhibition at 100 µM in test [1] and in test [2] were 8% and 20%, respectively. The compound further returned an inhibition in test [3] of 4%. Also, in test [4], the ED50 entry was “inactive”.

Regarding `CCCCCCNc1[nH]ccc2ncnc1-2`, the inhibition at 100 µM was 100% in test [1] and 82% in test [2]. The same compound displayed an inhibition at 50 µM in test [5] of 45%. In test [6], this compound came in with an inhibition at 26 µM of 0%. The ED50 in test [7] is > 9 mg/kg. This compound yielded an inhibition in test [3] of 53%.
